Active and inactive are the calls of the source. The rule behind the calls is not given here.
Tests used:
[1] = tested on: Botrytis cinerea; assay: Antifungal activity against Botryotinia fuckeliana assessed as growth inhibition after 72 hr by NCCLS M27-A broth microdilution method; format: functional, organism-based
Outline: (§1)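 Broth microdilution adapted from the NCCLS M27-A yeast method for conidia-forming filamentous plant pathogens. Growth inhibition was read at 48 h and 72 h for Botrytis cinerea, and at 120 h and 144 h for Phomopsis viticola and P. obscurans. The highest concentration tested was 30 μM. Captan served as the internal standard. Means were compared by ANOVA with Fisher's protected LSD.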

[2] = tested on: Botrytis cinerea; assay: Antifungal activity against Botryotinia fuckeliana assessed as growth inhibition after 48 hr by NCCLS M27-A broth microdilution method; format: functional, organism-based; outline: as §1
[3] = tested on: Phomopsis obscurans; assay: Antifungal activity against Phomopsis obscurans assessed as growth inhibition after 120 hr by NCCLS M27-A broth microdilution method; format: functional, organism-based; conditions: Paraphomopsis obscurans; outline: as §1
[4] = tested on: Phomopsis obscurans; assay: Antifungal activity against Phomopsis obscurans assessed as growth inhibition after 144 hr by NCCLS M27-A broth microdilution method; format: functional, organism-based; conditions: Paraphomopsis obscurans; outline: as §1
[5] = Octanol-water partition coefficient, log P of the compound by HPLC analysis; format: physicochemical
Outline: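 Log P was estimated by isocratic reversed-phase HPLC on a Gemini C18 column (5 μm, 4.6 × 150 mm). The mobile phase was MeOH/H2O/2% HCOOH in H2O (55:43:2, w/w) at 1.0 mL/min and 37 °C, with samples dissolved in the mobile phase. Capacity factor K = (t1 − t0)/t0, with t0 taken from D2O. […] At least 5 injections were made.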

[6] = tested on: Phomopsis obscurans; assay: Antifungal activity against Phomopsis obscurans assessed as growth inhibition at 30 uM after 144 hr by NCCLS M27-A broth microdilution method; format: functional, organism-based; conditions: Paraphomopsis obscurans; outline: as §1
[7] = tested on: Diaporthe ampelina; assay: Antifungal activity against Diaporthe ampelina assessed as growth inhibition after 144 hr by NCCLS M27-A broth microdilution method; format: functional, organism-based; outline: as §1
[8] = tested on: Diaporthe ampelina; assay: Antifungal activity against Diaporthe ampelina assessed as growth inhibition after 120 hr by NCCLS M27-A broth microdilution method; format: functional, organism-based; outline: as §1
[9] = tested on: Diaporthe ampelina; assay: Antifungal activity against Diaporthe ampelina assessed as growth inhibition at 30 uM after 144 hr by NCCLS M27-A broth microdilution method; format: functional, organism-based; outline: as §1

## CC(C)/C=C/c1c(O)cc(/C=C/C2=CC(=O)OC2CC(=O)O)cc1O (centres undefined)
[1]
  Activity: inactive
[2]
  Activity: inactive
[3]
  Activity: inactive
[4]
  Activity: inactive
[5]; read-out: logP
  logP: 2.59

## COc1cccc(CCc2ccc(O)cc2)c1
[6]
  Activity: Active
[5]
  logP: 3.07

## O=C1C2CC=CCC2C(=O)N1SC(Cl)(Cl)Cl (centres undefined)
[7]
  Activity: Active

## Oc1ccc(/C=C/c2ccccc2)cc1O
[1]
  Activity: inactive
[2]
  Activity: Active
[6]
  Activity: inactive
[8]
  Activity: inactive

## COc1cc(/C=C/c2ccccc2)cc(OC)c1 [3,5-O-DIMETHYLPINOSYLVIN]
[6]
  Activity: inactive
[5]; read-out: logP
  logP: 4.15

## Oc1cccc(CCc2ccccc2)c1 [3-PHENETHYLPHENOL]
[6]
  Activity: Active
[9]
  Activity: Active
[8]
  Activity: Active
[5]
  logP: 3.19

## Oc1ccc(/C=C/c2cccc(O)c2)cc1 [(E)-3,4'-STILBENDIOL]
[6]
  Activity: Active
[5]; read-out: logP
  logP: 2.08

## Oc1cccc(/C=C/c2ccccc2)c1 [(E)-3-STILBENOL]
[6]
  Activity: Active
[5]
  logP: 3.22

## COc1cccc(/C=C/c2ccc(O)cc2)c1 [(E)-5-METHOXY-4'-STILBENOL]
[6]
  Activity: Active
[8]
  Activity: Active
[5]
  logP: 3.14

## CC(C)/C=C/c1c(O)cc(/C=C/c2ccc(O)c(O)c2)cc1O [ARACHIDIN-1]
[1]
  Activity: inactive
[2]
  Activity: inactive
[3]
  Activity: inactive
[4]
  Activity: inactive
[5]
  logP: 2.44

## CC(C)=CCc1c(O)cc(/C=C/c2ccc(O)cc2)cc1O [ARACHIDIN-2]
[1]
  Activity: inactive
[2]
  Activity: inactive
[3]
  Activity: inactive
[4]
  Activity: inactive
[5]; read-out: logP
  logP: 2.56

## CC(C)/C=C/c1c(O)cc(/C=C/c2ccc(O)cc2)cc1O [ARACHIDIN-3]
[1]
  Activity: inactive
[2]
  Activity: inactive
[3]
  Activity: inactive
[4]
  Activity: inactive
[5]; read-out: logP
  logP: 2.83

## CC(C)/C=C/c1c(O)cc(/C=C/c2ccccc2)cc1O [ARAHYPIN-1]
[1]
  Activity: inactive
[2]
  Activity: inactive
[3]
  Activity: Active
[4]
  Activity: Active
[7]
  Activity: Active
[5]
  logP: 3.71

## CC(C)(O)C(O)Cc1cc(/C=C/c2cc(O)cc(O)c2)ccc1O (centres undefined) [ARAHYPIN-2]
[1]
  Activity: inactive
[2]
  Activity: inactive
[3]
  Activity: Active
[4]
  Activity: inactive
[5]
  logP: 1.36

## CC(C)(O)C(O)Cc1c(O)cc(/C=C/c2ccc(O)cc2)cc1O (centres undefined) [ARAHYPIN-3]
[1]
  Activity: inactive
[2]
  Activity: inactive
[5]
  logP: 1.59

## CC(C)(O)C(O)Cc1c(O)cc(/C=C/c2ccccc2)cc1O (centres undefined) [ARAHYPIN-4]
[1]
  Activity: inactive
[2]
  Activity: inactive
[5]
  logP: 2.59

## CC1(C)C=Cc2c(O)cc(/C=C/c3ccc(O)cc3)cc2O1 [ARAHYPIN-5]
[1]
  Activity: inactive
[2]
  Activity: inactive
[7]
  Activity: Active
[5]
  logP: 3.34

## CC(C)=CCc1c(O)cc(/C=C/c2ccccc2)cc1O [CHIRICANINE A]
[1]
  Activity: inactive
[2]
  Activity: inactive
[3]
  Activity: inactive
[4]
  Activity: Active
[7]
  Activity: Active
[5]
  logP: 3.46

## CC(C)=CCC/C(C)=C/Cc1c(O)cc(/C=C/c2ccc(O)cc2O)cc1O [CHLOROPHORIN]
[1]
  Activity: Active
[2]
  Activity: Active
[6]
  Activity: Active
[8]
  Activity: Active
[5]
  logP: 3.29

## COc1cc(O)cc(/C=C/c2ccccc2)c1 [PINOSYLVIN METHYL ETHER]
[6]
  Activity: Active
[8]
  Activity: Active
[5]; read-out: logP
  logP: 3.21

## Oc1cc(O)cc(/C=C/c2ccccc2)c1 [PINOSYLVIN]
[1]
  Activity: inactive
[2]
  Activity: Active
[6]
  Activity: inactive
[8]
  Activity: inactive
[5]; read-out: logP
  logP: 2.25

## COc1cc(/C=C/c2ccc(O)cc2)cc(OC)c1 [PTEROSTILBENE]
[1]
  Activity: Active
[2]
  Activity: Active
[6]
  Activity: Active
[5]; read-out: logP
  logP: 3.15

## Oc1ccc(/C=C/c2cc(O)cc(O)c2)cc1 [RESVERATROL]
[1]
  Activity: inactive
[2]
  Activity: Active
[6]
  Activity: inactive
[8]
  Activity: inactive
[5]; read-out: logP
  logP: 1.35

## COc1ccc(/C=C/c2cc(O)cc(O[C@@H]3O[C@H](CO)[C@@H](O)[C@H](O)[C@H]3O)c2)cc1O [RHAPONTIN]
[1]
  Activity: Active
[6]
  Activity: Active
[5]
  logP: 0.74

## COc1ccc(/C=C/c2cc(OC)cc(OC)c2)cc1 [TRISMETHOXYRESVERATROL]
[6]
  Activity: Active
[5]; read-out: logP
  logP: 4.07

From ChEMBL document CHEMBL3045061, “Biological activity of peanut (Arachis hypogaea) phytoalexins and selected natural and synthetic Stilbenoids” (J Agric Food Chem, 2011)
